Positions count from the first letter of the chain named. Like-named read-outs stand apart in the source and are kept apart here.
Assays:
CLC-0 E166K mutant = target: T1, CLC-0 E166K mutant (Torpedo marmorata, UniProt P21564, C212S/E166K); format: cell-based; conditions: for IC50: read-out: Apparent affinity (K1/2)
T1 sequence (P21564 1-805 E166K/C212S): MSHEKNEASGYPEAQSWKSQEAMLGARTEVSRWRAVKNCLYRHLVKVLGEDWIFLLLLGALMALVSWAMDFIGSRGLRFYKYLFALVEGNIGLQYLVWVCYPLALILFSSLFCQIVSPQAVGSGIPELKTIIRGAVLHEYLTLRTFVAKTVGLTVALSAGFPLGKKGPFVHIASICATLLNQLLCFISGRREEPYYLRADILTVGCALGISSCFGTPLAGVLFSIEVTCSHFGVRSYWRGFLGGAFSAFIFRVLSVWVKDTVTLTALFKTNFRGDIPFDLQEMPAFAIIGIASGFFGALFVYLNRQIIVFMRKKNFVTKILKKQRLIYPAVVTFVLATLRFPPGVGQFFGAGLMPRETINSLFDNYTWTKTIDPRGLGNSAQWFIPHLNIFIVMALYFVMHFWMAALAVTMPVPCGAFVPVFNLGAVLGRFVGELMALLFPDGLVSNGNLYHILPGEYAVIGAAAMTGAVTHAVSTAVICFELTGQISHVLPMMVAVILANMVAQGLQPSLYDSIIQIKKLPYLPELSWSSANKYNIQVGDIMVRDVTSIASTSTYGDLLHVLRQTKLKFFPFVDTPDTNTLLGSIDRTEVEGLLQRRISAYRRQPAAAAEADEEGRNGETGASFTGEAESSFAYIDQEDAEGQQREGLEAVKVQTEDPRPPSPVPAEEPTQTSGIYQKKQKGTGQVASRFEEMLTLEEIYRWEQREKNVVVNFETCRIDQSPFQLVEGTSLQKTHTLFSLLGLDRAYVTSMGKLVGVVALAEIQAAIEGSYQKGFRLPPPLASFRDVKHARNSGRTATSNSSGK
Summary of the method: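 CLC-0 mutants in the C212S background were transfected into HEK293 cells with lipofectamine and recorded 1–3 d later as excised inside-out patches. Both sides held 130 mM NaCl, 5 mM MgCl2, 10 mM HEPES and 1 mM EGTA, pH 7.4. CPA was perfused continuously onto the cytoplasmic face. Steady-state current over the last 10 ms was normalized to bracketing blocker-free controls and fitted to a Langmuir function for K1/2. Values are mean ± SEM of ~4–6 patches.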

CLC-0 E166A mutant = target: T2, CLC-0 E166A mutant (Torpedo marmorata, UniProt P21564, C212S/E166A); format: cell-based; conditions: for IC50: read-out: Apparent affinity (K1/2)
T2 sequence (P21564 1-805 E166A/C212S): T1 sequence (P21564 1-805 E166K/C212S) with K166A
Summary of the method: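 HEK293 cells expressed C212S-background CLC-0 mutants and were recorded 1–3 d post-transfection as inside-out patches in symmetrical 130 mM NaCl, 10 mM HEPES, pH 7.4. CPA, fatty acids or alkyl sulfates flowed continuously on the cytoplasmic side. C10–C12 compounds were diluted into bath solution from 10 mM DMSO stocks. Test steps ran from +80 to −160 mV after a +80 mV prepulse. Steady-state current was normalized to the mean of pre- and post-blocker controls, and a Langmuir K1/2 was taken at each voltage from ~4–6 patches.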

Structure (SMILES) | block of current (CLC-0 E166K mutant; 0.3 mM CPA, −160 mV) | IC50 (CLC-0 E166K mutant; −80 mV) | IC50 (CLC-0 E166K mutant; −100 mV) | IC50 (CLC-0 E166K mutant; −120 mV) | IC50 (CLC-0 E166K mutant; −140 mV) | IC50 (CLC-0 E166K mutant; −160 mV) | block of current (CLC-0 E166A mutant; 10 μM) | inhibition of current (CLC-0 E166A mutant; 300 μM CPA, −160 mV) | IC50 (CLC-0 E166A mutant; −40 mV) | IC50 (CLC-0 E166A mutant; −60 mV) | IC50 (CLC-0 E166A mutant; −80 mV) | IC50 (CLC-0 E166A mutant; −100 mV) | IC50 (CLC-0 E166A mutant; −120 mV) | IC50 (CLC-0 E166A mutant; −140 mV) | IC50 (CLC-0 E166A mutant; −160 mV) | saturated value of 1/τ of current inhibition (CLC-0 E166A mutant; voltage step +80 to −160 mV) | K1/2 (range in words) (CLC-0 E166A mutant; −140 mV (Fig. 10 C))
O=C(O)COc1ccc(Cl)cc1 [CPA, p-chlorophenoxy acetate] | ~10% | 21300 ± 900 µM | 15600 ± 700 µM | 11300 ± 500 µM | 7990 ± 350 µM | 5620 ± 270 µM | ~50% | ~95% | 337 ± 19 µM | 162 ± 9 µM | 82 ± 4 µM | 46 ± 2 µM | 25 ± 2 µM | 15 ± 1 µM | 10 ± 1 µM | 1561 s⁻¹ | –
CCCCCCCC(=O)O [octanoate] | – | 29200 ± 530 µM | 21600 ± 540 µM | 15400 ± 500 µM | 10600 ± 450 µM | 7240 ± 330 µM | – | – | 64.3 ± 3.7 µM | 29.7 ± 1.4 µM | 15.7 ± 0.7 µM | 8.2 ± 0.2 µM | 4.7 ± 0.2 µM | 2.8 ± 0.2 µM | 1.9 ± 0.1 µM | – | low μM range
